An excerpt weighted towards active compounds, which were near 0.83% of everything screened.
RGS16-Gao: modulators of RGS16 binding to Galphao, primary screen, biochemical, human proteins, multiplexed bead flow cytometry; binding response (% of control), % at 10 µM; 220,000 compounds, 0.38% hits; Regulator of G-protein signaling 16 (Homo sapiens) + Guanine nucleotide-binding protein …; bead-based flow cytometry RGS16-Galphao binding, fluorescence; actives lie on both sides; call rule not given here;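 note: Galphao activated by GDP with aluminum fluoride before binding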
Target sequence (O15492 whole entry, looked up): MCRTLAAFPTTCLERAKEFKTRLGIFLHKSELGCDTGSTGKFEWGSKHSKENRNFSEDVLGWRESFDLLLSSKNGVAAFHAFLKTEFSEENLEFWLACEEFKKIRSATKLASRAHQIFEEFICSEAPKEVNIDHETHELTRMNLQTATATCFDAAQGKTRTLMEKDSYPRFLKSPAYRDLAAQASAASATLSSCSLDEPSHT
Target sequence (P09471 whole entry, looked up): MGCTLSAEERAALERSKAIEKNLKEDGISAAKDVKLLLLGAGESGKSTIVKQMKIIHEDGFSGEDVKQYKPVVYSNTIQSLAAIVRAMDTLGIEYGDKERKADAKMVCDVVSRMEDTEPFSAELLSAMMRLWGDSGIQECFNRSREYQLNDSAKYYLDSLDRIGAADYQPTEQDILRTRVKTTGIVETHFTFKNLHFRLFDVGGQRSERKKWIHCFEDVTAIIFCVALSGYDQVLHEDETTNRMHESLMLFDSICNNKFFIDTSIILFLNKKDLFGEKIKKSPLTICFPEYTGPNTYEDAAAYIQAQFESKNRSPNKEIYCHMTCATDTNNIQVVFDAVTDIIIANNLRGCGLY
ABCB1 inh: ABCB1 efflux pump inhibitors, primary screen, cell-based, multiplex, flow cytometry, ABCG2 counter-screen | CCRF-Adr cells, JC-1 efflux | inhibition, % at 6.6 µM | 190,000 compounds, 0.067% hits; in the data active = inhibition above about 40%;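 note: higher value means more JC-1 retained so stronger ABCB1 efflux block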
RGS8-Gao reg: RGS8-Galphao binding modulators, primary screen, biochemical, multiplexed bead flow cytometry. 220,000 compounds, 0.34% hits. response (percent of control binding), % at 10 µM. actives lie on both sides. AID 1423, 2008; in the data active = response below about 60% or above about 140%; inactive = in between;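 note: Galphao activated as the GDP aluminium fluoride complex binding bead-coupled RGS8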
RGS4-Gao reg: modulators of RGS4 binding to Galphao, primary screen, biochemical, multiplexed bead flow cytometry | 220,000 compounds, 0.33% hits | binding response (% of control), % at 10 µM | Guanine nucleotide-binding protein G(o) subunit alpha (Homo sapiens), P09471 | actives lie on both sides | AID 1415, 2008; in the data active = binding response below about 49% or above about 150%; inactive = in between;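 note: fluorescent Galphao activated with aluminum fluoride binding bead-coupled RGS4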
RGS7-Gao: RGS7-Galphao binding modulators, primary screen, biochemical, multiplexed bead flow cytometry; 220,000 compounds, 0.35% hits; binding response (% of control), % at 10 µM; Guanine nucleotide-binding protein G(o) subunit alpha (Homo sapiens), P09471; actives lie on both sides; in the data active = binding response below about 49% or above about 150%; inconclusive = no clear call, values can overlap the other calls; inactive = in between;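 note: fluorescent Galphao held in activated GDP-AlF4 state binding bead-coupled RGS7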
ABCG2 inh: ABCG2 efflux pump inhibitors, primary screen, multiplex with ABCB1, IgMXP3 cells, flow cytometry | 190,000 compounds, 0.1% hits | AID 1325, 2008 | Broad substrate specificity ATP-binding cassette transporter ABCG2 (Homo sapiens), Q9UNQ0 | inhibition, % at 6.6 µM | JC-1 efflux;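 active = inhibition above 80%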
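Test system: IgMXP3 (ABCG2) plus far-red-tagged CCRF-Adr (ABCB1) cells / Amount: 3 million cells/mL in well / Reagent: JC-1 transporter substrate / Timing: 10 min compound exposure, 25 °C / Signal: flow cytometry, 530 nm JC-1 signal / Read-out: percent efflux inhibition, scaled nicardipine 100% to DMSO 0% / Benchmarks: nicardipine as high control, DMSO as low control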
ABCB1 confirm: ABCB1 efflux pump inhibitors, confirmation, cell-based, single point, ABCG2 counter-screen; CCRF-Adr cells, JC-1 efflux, flow cytometry; shares compounds with ABCG2 inh; 270 compounds, 7% hits; inhibition, % at 6.6 µM;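 active = inhibition of pump activity above 50%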
ABCG2 single pt: ABCG2 efflux pump inhibitors, confirmation, single point, IgMXP3 cells, ABCB1 counter-screen paired | shares compounds with ABCG2 inh | JC-1 efflux, flow cytometry | inhibition, % at 6.6 µM | 270 compounds, 6% hits
IgMXP3 autofluor: compound autofluorescence in ABCG2-expressing IgMXP3 cells, confirmation, artefact control for ABC transporter inhibitor project, cell-based, 488/530 nm, flow cytometry; shares compounds with ABCG2 inh; compound autofluorescence 488/530 nm; hits give high values; fluorescence at 6.6 µM; 270 compounds, 30% hits; AID 1480, 2009;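 active = fluorescence in ABCG2-expressing cells above the plate's control-well mean plus 3 SD, cut at about 15 in these data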
CCRF autofluor: compound autofluorescence in ABCB1-expressing CCRF-Adr cells, confirmation, artefact control for ABC transporter inhibitor project, cell-based, 488/530 nm, flow cytometry | AID 1483, 2009 | fluorescence at 6.6 µM | shares compounds with ABCG2 inh | 270 compounds, 30% hits | compound autofluorescence 488/530 nm; hits give high values;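 active = fluorescence beyond the plate control mean plus 3 SD, with a fluorescence-to-maximum score over 2, cut at about 25 in these data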
Avidin counter: disruption of biotin probe capture by avidin, counter-screen for RGS protein interaction modulators, biochemical, flow cytometry, bead-based; shares compounds with RGS16-Gao; streptavidin beads, fluorescein-biotin binding; inhibition, % at 10 µM; 1,700 tested, under 10 active;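 note: median green fluorescence of gated singlet beads compared with DMSO control wells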
RGS8-Gao confirm: RGS8-Galphao binding modulators, confirmation, biochemical, multiplexed bead flow cytometry, single concentration. shares compounds with RGS16-Gao. bead-based flow cytometry RGS8-Galphao binding, fluorescence; actives lie on both sides. binding response (% of control), % at 10 µM. 1,700 compounds, 3% hits. AID 1836, 2009; in the data active = binding response below about 72% or above about 130%; inactive = in between;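 note: Galphao activated as GDP AlF4 complex before binding bead RGS8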
RGS7-Gao single: RGS7-Galphao binding modulators, confirmation, biochemical, multiplexed bead flow cytometry, single concentration. shares compounds with RGS16-Gao. bead-based flow cytometry RGS7-Galphao binding; actives lie on both sides. response (percent of control binding), % at 10 µM. 1,700 compounds, 7.8% hits; in the data active = response below about 75% or above about 130%; inactive = in between;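 note: fluorescent Galphao activated with GDP and aluminum fluoride binding bead-coupled RGS7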
RGS16-Gao single: modulators of RGS16-Galphao protein binding, confirmation, biochemical, single concentration, multiplexed bead flow cytometry; shares compounds with RGS16-Gao; response (% of control binding), % at 10 µM; bead-based flow cytometry; actives lie on both sides; 1,700 compounds, 4% hits; in the data active = response below about 74% or above about 130%; inactive = in between;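 note: Galphao activated as the GDP aluminium fluoride complex binding bead-coupled RGS16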
RGS4-Gao single: modulators of RGS4-Galphao protein binding, confirmation, biochemical, single concentration, multiplexed bead flow cytometry; 1,700 compounds, 4% hits; shares compounds with RGS16-Gao; actives lie on both sides; AID 1840, 2009; binding response (% of control), % at 10 µM; in the data active = binding response below about 74% or above about 130%; inactive = in between
RGS19-Gao conf: regulators of RGS19-Galphao binding, confirmation, biochemical, single point, multiplexed bead flow cytometry; 1,700 compounds, 5% hits; AID 1841, 2009; bead-based flow cytometry RGS19-Galphao binding; actives lie on both sides; response (percent of control binding), % at 10 µM; shares compounds with RGS16-Gao; in the data active = response below about 50% or above about 160%; inactive = in between
Numbers stand for hits; – = inactive; ? = inconclusive; · = no result given; [ ] = another dose, or the depositor's remark.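 Rule for the calls, unless noted: active = inhibition above 50%; inactive = the rest.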

SMILES | RGS16-Gao | ABCB1 inh | RGS8-Gao reg | RGS4-Gao reg | RGS7-Gao | ABCG2 inh | Avidin counter | RGS8-Gao confirm | RGS7-Gao single | RGS16-Gao single | RGS4-Gao single | RGS19-Gao conf | others
COc1ccc(C=C2C(=O)N(C)C(=O)N(C)C2=O)cc1CSc1ccccn1 | – | – | – | – | – | – | · | · | · | · | · | ·
CCC1(CC)C(=O)N(C)C(=O)NC1=NC | 204[activator] | · | – | 196[activator] | ? | · | – | – | – | – | – | –
CC(C)=CCC12CN3CCN(CC(C3)C1=O)C2 | – | – | – | – | – | 107 | · | · | · | · | · | · | ABCB1 confirm=–;ABCG2 single pt=–;IgMXP3 autofluor=–;CCRF autofluor=–
CN(C)C(Cc1ccccc1)C(=O)c1cccs1 (stereo not drawn) | – | – | – | – | ? | – | · | · | · | · | · | ·
COc1ccc(C=C2C(=O)N(C)C(=O)N(C)C2=O)cc1COc1ccc(NC(C)=O)cc1 | – | · | – | – | ? | · | – | – | – | – | – | –
CCN1CCC2(CC1)NC(=O)c1ccccc1O2 | – | – | – | – | – | – | · | · | · | · | · | ·

High-throughput results (PubChem)
